Data reported in ChEMBL document CHEMBL1157638, “Fluorescent epigenetic small molecule induces expression of the tumor suppressor ras-association domain family 1A and inhibits human prostate xenograft” (J Med Chem, 2010).
Calls of active or inactive are those of the source. No cut-off for these calls is given here.

Columns and labels:
HCT-116 [1] = test: Growth inhibition of human HCT116 cells assessed as cell growth at 100 nM relative to untreated control; assay type: functional; conditions: read-out: Activity
Summary of the method: (§1)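 Run externally at the National Cancer Institute as a 59-cell-line panel screen, with concentrations up to 100 μM. Growth was scored relative to control, where negative growth or total cell kill was possible. Data are in the Supporting Information.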

HCT-15 [2] = test: Growth inhibition of human HCT15 cells assessed as cell growth at 100 nM relative to untreated control; assay type: functional; conditions: read-out: Activity; summary of the method: as §1
SW-620 [3] = test: Growth inhibition of human SW620 cells assessed as cell growth at 100 nM relative to untreated control; assay type: functional; conditions: read-out: Activity
SF-295 [4] = test: Growth inhibition of human SF295 cells assessed as cell growth at 100 nM relative to untreated control; assay type: functional; conditions: read-out: Activity
SK-MEL-28 = test: Growth inhibition of human SK-MEL-28 cells assessed as cell growth at 100 nM relative to untreated control; assay type: functional; conditions: read-out: Activity
UACC-62 [5] = test: Growth inhibition of human UACC62 cells assessed as cell growth at 100 nM relative to untreated control; assay type: functional; conditions: read-out: Activity
OVCAR-5 = test: Growth inhibition of human OVCAR5 cells assessed as cell growth at 100 nM relative to untreated control; assay type: functional; conditions: read-out: Activity
SK-OV-3 = test: Growth inhibition of human SKOV3 cells assessed as cell growth at 100 nM relative to untreated control; assay type: functional; conditions: read-out: Activity
[6] = Growth inhibition of human Hs 578T cells assessed as cell growth at 100 nM relative to untreated control; assay type: functional; conditions: read-out: Activity
MOLT-4 = test: Growth inhibition of human MOLT4 cells assessed as cell growth at 1 uM relative to untreated control; assay type: functional; conditions: read-out: Activity
HCC 2998 = test: Growth inhibition of human HCC2998 cells assessed as cell growth at 1 nM relative to untreated control; assay type: functional; conditions: read-out: Activity; summary of the method: as §1
U-251 = test: Growth inhibition of human U251 cells assessed as cell growth at 1 nM relative to untreated control; assay type: functional; conditions: read-out: Activity
UACC-62 [7] = test: Growth inhibition of human UACC62 cells assessed as cell growth at 1 uM relative to untreated control; assay type: functional; conditions: read-out: Activity
MDA-MB-231 [8] = test: Growth inhibition of human MDA-MB-231 cells assessed as cell growth at 1 nM relative to untreated control; assay type: functional; conditions: read-out: Activity
EKVX = test: Growth inhibition of human EKVX cells assessed as cell growth at 10 nM relative to untreated control; assay type: functional; conditions: read-out: Activity; summary of the method: as §1
HOP-62 = test: Growth inhibition of human HOP62 cells assessed as cell growth at 10 nM relative to untreated control; assay type: functional; conditions: read-out: Activity; summary of the method: as §1
NCI-H23 = test: Growth inhibition of human NCI-H23 cells assessed as cell growth at 10 nM relative to untreated control; assay type: functional; conditions: read-out: Activity
CCRF-CEM = test: Growth inhibition of human CCRF-CEM cells assessed as cell growth at 10 uM relative to untreated control; assay type: functional; conditions: read-out: Activity
NCI-H522 = test: Growth inhibition of human NCI-H522 cells assessed as cell growth at 10 uM relative to untreated control; assay type: functional; conditions: read-out: Activity
HCT-15 [9] = test: Growth inhibition of human HCT15 cells assessed as cell growth at 10 uM relative to untreated control; assay type: functional; conditions: read-out: Activity; summary of the method: as §1
HT-29 = test: Growth inhibition of human HT-29 cells assessed as cell growth at 10 uM relative to untreated control; assay type: functional; conditions: read-out: Activity
KM12 [10] = test: Growth inhibition of human KM12 cells assessed as cell growth at 10 uM relative to untreated control; assay type: functional; conditions: read-out: Activity
SF-268 = test: Growth inhibition of human SF268 cells assessed as cell growth at 10 uM relative to untreated control; assay type: functional; conditions: read-out: Activity
SF-539 = test: Growth inhibition of human SF539 cells assessed as cell growth at 10 uM relative to untreated control; assay type: functional; conditions: read-out: Activity
SN12C = test: Growth inhibition of human SN12C cells assessed as cell growth at 10 uM relative to untreated control; assay type: functional; conditions: read-out: Activity
[11] = Growth inhibition of human […] cells; assay type: functional
A549 = test: Growth inhibition of human A549 cells; assay type: functional
NCI-H226 = test: Growth inhibition of human NCI-H226 cells; assay type: functional
NCI-H460 = test: Growth inhibition of human NCI-H460 cells; assay type: functional
KM12 [12] = test: Growth inhibition of human KM12 cells; assay type: functional
SW-620 [13] = test: Growth inhibition of human SW620 cells; assay type: functional
SF-295 [14] = test: Growth inhibition of human SF295 cells; assay type: functional
LOX IMVI [15] = test: Growth inhibition of human LOXIMVI cells; assay type: functional
M14 = test: Growth inhibition of human M14 cells; assay type: functional
UACC-62 [16] = test: Growth inhibition of human UACC62 cells; assay type: functional
[17] = target: DNA (cytosine-5)-methyltransferase 3B (Homo sapiens) (UniProt Q9UBC3); test: Binding affinity to DNMT3b in human PC3 cells cytoplasm at 5 uM after 1 hr by antibody staining; assay type: cell-based; conditions: PC-3
Summary of the method: (§2)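 PC-3 cells were plated overnight on fibronectin/[…]-coated slides and treated with 5 μM compound or DMSO for 1-6 h. Cells were PBS-washed, fixed in 4% formaldehyde, and stained with propidium iodide (nuclei) and anti-DNMT3a or anti-DNMT3b antibody. The compound was excited at 725 nm by multiphoton laser and imaged through a 500-550 nm filter by confocal microscopy.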

[18] = target: DNA (cytosine-5)-methyltransferase 3B (Homo sapiens) (UniProt Q9UBC3); test: Binding affinity to DNMT3b in human PC3 cells cytoplasm at 5 uM after 6 hrs by antibody staining; assay type: cell-based; conditions: PC-3; summary of the method: as §2
RXF 393 [19] = test: Growth inhibition of human RXF393 cells; assay type: functional
MDA-MB-231 [20] = test: Growth inhibition of human MDA-MB-231 cells; assay type: functional
HCT-116 [21] = test: Growth inhibition of human HCT116 cells assessed as cell growth at 10 nM relative to untreated control; assay type: functional; conditions: read-out: Activity; summary of the method: as §1
SW-620 [22] = test: Growth inhibition of human SW620 cells assessed as cell growth at 10 nM relative to untreated control; assay type: functional; conditions: read-out: Activity
LOX IMVI [23] = test: Growth inhibition of human LOXIMVI cells assessed as cell growth at 10 nM relative to untreated control; assay type: functional; conditions: read-out: Activity
SK-MEL-2 = test: Growth inhibition of human SK-MEL-2 cells assessed as cell growth at 10 nM relative to untreated control; assay type: functional; conditions: read-out: Activity
RXF 393 [24] = test: Growth inhibition of human RXF393 cells assessed as cell growth at 10 nM relative to untreated control; assay type: functional; conditions: read-out: Activity
[25] = read-out: LC50 (the source's name)

COc1ccc2c(c1)[nH]c1c(C)c(OS(=O)(=O)c3cccc4c(N(C)C)cccc34)ccc12
growth at 0.1 µM (HCT-116 [1]): 94% | growth at 0.1 µM (HCT-15 [2]): 92% | growth at 0.1 µM (SW-620 [3]): 95% | growth at 0.1 µM (SF-295 [4]): 69% | growth at 0.1 µM (SK-MEL-28): 75% | growth at 0.1 µM (UACC-62 [5]): 75% | growth at 0.1 µM (OVCAR-5): 103% | growth at 0.1 µM (SK-OV-3): 99% | growth at 0.1 µM [6]: 88% | growth at 1 µM (MOLT-4): 20% | growth at 0.001 µM (HCC 2998): 99% | growth at 0.001 µM (U-251): 100% | growth at 1 µM (UACC-62 [7]): 28% | growth at 0.001 µM (MDA-MB-231 [8]): 97% | growth at 0.01 µM (EKVX): 96% | growth at 0.01 µM (HOP-62): 111% | growth at 0.01 µM (NCI-H23): 91% | growth at 10 µM (CCRF-CEM): 1% | growth at 10 µM (NCI-H522): 37% | growth at 10 µM (HCT-15 [9]): 19% | growth at 10 µM (HT-29): 8% | growth at 10 µM (KM12 [10]): 6% | growth at 10 µM (SF-268): 27% | growth at 10 µM (SF-539): -32% | growth at 10 µM (SN12C): 30% | GI50 [11]: 2.84 µM | TGI [11]: 24 µM | CC50 [11, 25]: > 100 µM | GI50 (A549): 4.98 µM | TGI (A549): > 100 µM | CC50 (A549; [25]): > 100 µM | GI50 (NCI-H226): 11.3 µM | TGI (NCI-H226): > 100 µM | CC50 (NCI-H226; [25]): > 100 µM | GI50 (NCI-H460): 3.46 µM | TGI (NCI-H460): 55.5 µM | CC50 (NCI-H460; [25]): > 100 µM | GI50 (KM12 [12]): 41.5 µM | TGI (KM12 [12]): > 100 µM | CC50 (KM12 [12]; [25]): > 100 µM | GI50 (SW-620 [13]): 4.32 µM | TGI (SW-620 [13]): > 100 µM | CC50 (SW-620 [13]; [25]): > 100 µM | GI50 (SF-295 [14]): 3.4 µM | TGI (SF-295 [14]): > 100 µM | CC50 (SF-295 [14]; [25]): > 100 µM | GI50 (LOX IMVI [15]): 48.4 µM | TGI (LOX IMVI [15]): > 100 µM | CC50 (LOX IMVI [15]; [25]): > 100 µM | GI50 (M14): 50.2 µM | TGI (M14): > 100 µM | CC50 (M14; [25]): > 100 µM | GI50 (UACC-62 [16]): 3.39 µM | TGI (UACC-62 [16]): > 100 µM | CC50 (UACC-62 [16]; [25]): > 100 µM | Activity [17]: Active | Activity [18]: Active | GI50 (RXF 393 [19]): 2.44 µM | TGI (RXF 393 [19]): 5.95 µM | CC50 (RXF 393 [19]; [25]): > 100 µM | GI50 (MDA-MB-231 [20]): 9.3 µM | TGI (MDA-MB-231 [20]): > 100 µM | CC50 (MDA-MB-231 [20]; [25]): > 100 µM | growth at 0.01 µM (HCT-116 [21]): 106% | growth at 0.01 µM (SW-620 [22]): 104% | growth at 0.01 µM (LOX IMVI [23]): 92% | growth at 0.01 µM (SK-MEL-2): 110% | growth at 0.01 µM (RXF 393 [24]): 107%
